High-throughput results from PubChem.
Hits are enriched below; roughly 7.4% of the tested compounds scored in any of these assays.
M1 ag = agonists of M1 muscarinic receptor. AID 626. hit rate 3% among 64,000. CHO-M1 cells, Fluo-4 calcium fluorescence, agonist mode; stronger effect = higher value. B-score at 10 µM;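 active = fluorescence rise, raw or as B-score row- and column-corrected plate score, outside the 99.7% band of its plate's samples, either direction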
S1P3 ag = agonists of human S1P3 receptor; S1P3 NFAT-BLA reporter cells, agonism, FRET ratio; relative to 1 µM S1P, basal subtracted; Q99500; hit rate 0.1% among 60,000; AID 373; activation, % at 4.5 µM;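 active = activation above the screen-wide mean plus 3 SD, cut at about 4.5% in these data, passing the limit was not always enough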
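material = human S1P3 NFAT-BLA reporter CHO cells | schedule = 4 h compound at 37 °C, 2 h substrate at RT | measured by = fluorescent BLA substrate, ex 405 nm, em 460/535 nm ratio | controls = 1 µM S1P reference | replication = primary once, confirmation triplicate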
JNK3 inh = inhibitors of human JNK3 kinase; purified JNK3 kinase activity, HTS; P53779; hit rate 0.61% among 60,000; inhibition, % at 8 µM; in the data active = inhibition above about 17%
M1 antagonist = blocks the rat M1 muscarinic receptor response to acetylcholine | CHO-M1 cells, Fluo-4 calcium, ACh EC80 antagonist mode; stronger effect = lower value | B-score at 10 µM | hit rate 3.4% among 64,000 | AID 628;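 active = calcium fluorescence response, raw or row-and-column corrected B-score, differing from the plate sample mean either way at a set confidence level, mostly lower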
S1P1 ag-PAM = S1P1 (human) agonism or agonism potentiation; S1P1 CRE-bla cells, forskolin, beta-lactamase FRET, potentiator mode; S1P1 agonist co-added at EC20, 2 nM; 100% = saturating reference agonist, 0% = basal; activation, % at 9.5 µM; hit rate 0.57% among 56,000; P21453;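 active = activation above a cutoff set at the mean activation of all tested compounds plus 3 SD, cut at about 54% in these data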;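 also: forskolin at 4 µM as EC80 and the EC20 agonist is SEW2871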
Target sequence (P21453 whole entry, looked up): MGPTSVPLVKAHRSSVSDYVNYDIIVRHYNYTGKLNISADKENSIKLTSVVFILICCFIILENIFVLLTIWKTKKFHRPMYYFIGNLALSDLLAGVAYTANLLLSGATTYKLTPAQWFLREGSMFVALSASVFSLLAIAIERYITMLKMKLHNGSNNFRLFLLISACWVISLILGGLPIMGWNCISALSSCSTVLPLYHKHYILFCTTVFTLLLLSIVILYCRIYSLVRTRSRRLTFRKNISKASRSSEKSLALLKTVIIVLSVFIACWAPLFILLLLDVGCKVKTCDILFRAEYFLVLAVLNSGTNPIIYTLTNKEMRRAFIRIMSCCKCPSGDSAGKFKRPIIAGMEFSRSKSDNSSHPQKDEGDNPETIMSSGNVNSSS
Jurkat tox 60K = reduces viability or proliferation of Jurkat cells; Jurkat E6.1 viability, ATP luminescence, 48 h; inhibition, % at 4 µM; hit rate 1.2% among 56,000;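 active = inhibition above the mean inhibition of all tested compounds plus 3 SD, cut at about 28% in these data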
Large screens that a line does not name were inactive.

O=C(c1ccc2nc(-c3ccco3)c(-c3ccco3)nc2c1)N1CCN(c2ccccc2)CC1	M1 ag 5.66
O=C(O)CCC(=O)N1CCc2cc(S(=O)(=O)NC3CCCC3)ccc21	none (no result: M1 antagonist)
Nc1ccc(N2CCCCCC2)cc1	Jurkat tox 60K 37.0
O=C(Nc1nnc(-c2cccs2)o1)c1cccc(C(F)(F)F)c1	Jurkat tox 60K 63.7
CC(=O)N1CC=C2C(C#N)=C(N)C(C#N)(C#N)C(C)C2C1 (stereo not drawn)	none
N=c1c(C(=O)NCc2ccc(F)cc2)cc2c(=O)n3ccccc3nc2n1Cc1ccco1	none
COc1cccc(NC(=O)CSc2nc3c(c(-c4ccco4)c2C#N)CCCC3)c1	M1 ag -2.62
O=c1[nH]c2ccccc2c2nc3ccccn3c12	JNK3 inh 47.4
CCn1c(SCC(=O)Nc2nc3ccc(C)cc3s2)nc2c(c1=O)SC(C)C2 (stereo not drawn)	S1P1 ag-PAM 54.9
CCOC(=O)C1(N(CC)CC)Sc2cc(C)ccc2NC1=O (stereo not drawn)	Jurkat tox 60K 36.0
CC(C)OCCCNc1nc2c([nH]1)c(=O)n(C)c(=O)n2C	none
C=COC(=O)CSc1nc(-c2cccs2)ccc1C#N	M1 antagonist 2.87 (no result: Jurkat tox 60K)
CC1CCCN(Cc2nc3c(c(=O)n(C)c(=O)n3C)n2CCc2ccccc2)C1 (stereo not drawn)	M1 ag 2.26
Cc1cnc(-c2nnc(N(C)C(=O)c3cnccn3)s2)cn1	none
COc1ccc(C2C=C(c3ccc(C)cc3)Nc3ncnn32)cc1 (stereo not drawn)	M1 ag 33.1 (no result: Jurkat tox 60K)
O=C1NC2=C(C(=O)c3ccccc32)C(c2ccccc2)N1 (stereo not drawn)	JNK3 inh 26.9
Cc1cc(NC(=O)CCCS(=O)(=O)c2nc(-c3cccs3)cc(C(F)(F)F)n2)no1	Jurkat tox 60K 100.1
Cc1cc(C(=O)Nc2sc(C)c(-c3ccc(F)cc3)c2C(N)=O)no1	S1P1 ag-PAM 101.6
Cc1cc(C)cc(NC2=NC3(CCCCC3)N=C(N)N2)c1	Jurkat tox 60K 65.5
Cc1ccnc(SCCn2c(N3CC(C)CC(C)C3)nc3c2c(=O)n(C)c(=O)n3C)n1 (stereo not drawn)	none
CCC1CCCCN1S(=O)(=O)c1ccc(C(=O)Nc2nnc(-c3cccs3)o2)cc1 (stereo not drawn)	Jurkat tox 60K 82.4
O=C(c1ccco1)N1CCN(S(=O)(=O)c2ccc(F)cc2)CC1	none (no result: S1P1 ag-PAM)
N#Cc1c(N)nc2c(c1-c1ccco1)CCCCC2	JNK3 inh 31.6
CC1(C)Oc2ccc(C(=O)NC3CCCC3)cc2N(CC(=O)NC2CCCCC2)C1=O	none
Cc1cc(C)n(C(=O)C2CCCN2S(=O)(=O)c2ccc(Cl)cc2)n1 (stereo not drawn)	none
Cc1c(C(=O)NCCN2CCOCC2)oc2ccc(S(=O)(=O)N3CCCCCC3)cc12	none (no result: S1P3 ag, JNK3 inh, S1P1 ag-PAM, Jurkat tox 60K)
Cc1nn(Cc2ccc(Cl)c(Cl)c2)c(C)c1NC(=O)c1cc(CC(C)C)on1	S1P1 ag-PAM 76.4
Cc1cc(NC(=O)CSc2nc(-c3cccs3)cc(C(F)(F)F)n2)no1	Jurkat tox 60K 74.1
CN(C)S(=O)(=O)c1ccc(C(=O)Nc2nc(-c3cccs3)cs2)cc1	Jurkat tox 60K 36.2
O=c1oc(-c2cccs2)nc2c1cnn2-c1ccccc1	none
CCOC(=O)N1CCN(C(=O)CCc2ccc(S(=O)(=O)NCCc3ccccc3)cc2)CC1	none (no result: S1P1 ag-PAM)
COc1ccc(NC(=O)CCCCn2c(=O)[nH]c3ccccc3c2=O)cc1	JNK3 inh 20.8
COc1ccccc1-n1cnc(N)c1C(=O)c1ccccc1	Jurkat tox 60K 36.1
CCOc1ccc(-c2nc(-c3ccncc3)no2)cc1OCC	S1P3 ag 53.9, S1P1 ag-PAM 110.6
CCOC(=O)c1sc(NC(=O)CCn2nnc3ccccc32)c(C(=O)OCC)c1C	none
CCOC(=O)c1ccc(Oc2cc(C)nc(SC)n2)cc1	Jurkat tox 60K 75.1
CCOC(=O)Cc1csc(NC(=O)c2ccc(Br)s2)n1	S1P1 ag-PAM 65.5
COC(=O)Nc1ccc2c(c1)N(C(=O)CCN1CCN3CCCC3C1)c1ccccc1S2 (stereo not drawn)	none
O=S(=O)(CCSc1nc2ccccc2o1)c1nc2ccccc2s1	Jurkat tox 60K 63.9
c1ccc(CNc2ncnc3ccccc23)cc1	S1P1 ag-PAM 105.7, Jurkat tox 60K 69.2
Cc1cccc(NC(=O)C2CCN(c3nccc(C)n3)CC2)c1	none
COc1cccc(CNC(=O)C2CCN(S(=O)(=O)N3CC(C)CC(C)C3)CC2)c1 (stereo not drawn)	none
C1=C(c2ccc(-c3ccccc3)cc2)Nc2ncnn2C1c1ccco1 (stereo not drawn)	M1 ag 43.6
CCOC(=O)C1=C(C)OC(N)=C(C#N)C1c1cc2ccccc2nc1N1CCCCC1 (stereo not drawn)	JNK3 inh 22.5 (no result: Jurkat tox 60K)
Cc1cc(C(=O)OCC(=O)NCCc2ccccc2)c(C)o1	none
CCN(CCCNC(=O)CN1C(=O)COc2ccccc21)c1cccc(C)c1	none (no result: S1P3 ag, JNK3 inh, S1P1 ag-PAM, Jurkat tox 60K)
COC(=O)c1ccc(C(=O)OC)c(NC(=O)CCc2ccc(C)o2)c1	none
CCN(CC)CCN1C(=O)C(=O)/C(=C(/O)c2ccc(C)cc2)C1c1cccnc1 (stereo not drawn)	none (no result: Jurkat tox 60K)
COc1ccc(C2C=C(c3ccc(Br)s3)Nc3ncnn32)cc1OC (stereo not drawn)	M1 ag 120
O=[n+]1c2c(n([O-])c3cc(F)c(F)cc31)CCCC2	none
O=C(Cn1cccc1)N1CCc2ccccc21	none
c1ccc(CC2CCN(c3nc(N4CCOCC4)nc(N4CCOCC4)n3)CC2)cc1	none (no result: S1P1 ag-PAM)
O=C(Cc1cc(=O)[nH]c(=O)[nH]1)N1CCC(Cc2ccccc2)CC1	none
CCOC(=O)N1CCN(S(=O)(=O)c2cc(Cl)ccc2Cl)CC1	M1 antagonist 0.95 (no result: S1P3 ag, JNK3 inh, S1P1 ag-PAM, Jurkat tox 60K)
Cc1ccccc1Nc1nn2c(=O)c3ccccc3nc2s1	JNK3 inh 25.7
Cc1csc(NC(=O)C(Cc2ccccc2)n2cccc2)n1 (stereo not drawn)	S1P1 ag-PAM 81.2
COc1ccc2c(c1)sc1nc(-c3ccccc3)cn12	Jurkat tox 60K 99.6
CN(C)c1ccccc1C(=O)c1ccccc1N(C)C	Jurkat tox 60K 88.2
COc1ccccc1/C=c1\sc2nc(-c3ccco3)nn2c1=O	none
CC1CCCN(Cc2nc3c(c(=O)n(C)c(=O)n3C)n2CCCc2ccccc2)C1 (stereo not drawn)	M1 ag 2.35
CCCc1cc(C(=O)N2CCN(C(c3ccccc3)c3ccccc3)CC2)no1	none
CC(=O)Oc1c(S(=O)(=O)c2ccc(C)cc2)c(C)nn1C(C)(C)C	M1 antagonist 2.29
Nc1nnnn1/N=C/C(Br)=C/c1ccccc1	Jurkat tox 60K 84.0
O=C(CN1C(=O)C2CC=CCC2C1=O)NC1=NCCS1 (stereo not drawn)	none
CCOc1cc2c(cc1OCC)C(c1cc(OC)c(O)c(OC)c1)NCC2 (stereo not drawn)	none
COc1ccc(NC(=O)Nc2c(C)n(C)n(-c3ccccc3)c2=O)cc1	none
CN=Cc1sc2ccccc2c1O	none
